From PubChem
CHOP inh: blocks CHOP induction under ER stress; CHO-K1 CHOP-promoter luciferase, tunicamycin-induced, 15-18 h; inhibition, % at 10 µM; actives 3.8% (n = 220,000); AID 2732;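 active means compounds that reduced the stress-induced luciferase reporter signal by more than about 70% of percent inhibition, limit read from the data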;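 further: 0% = tunicamycin plus vehicle and 100% = wells without tunicamycin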
CSC inhib: blocks cancer stem cells; cancer stem cell-like cells viability, luminescence; inhibition, % at 7.5 µM; actives 1.1% (n = 300,000); AID 2717; in the data active means inhibition above about 75%; inconclusive means no clear call, values can overlap the other calls; tested in HMLE shEcad cells
NR3A LBD binder: NR3A (human) ligand-binding domain modulation | Tm shift relative to glycine control, % at 25 µM | NR3A LBD differential scanning fluorimetry, Tm shift; 0% = protein alone, 100% = glycine-bound protein | actives 2.5% (n = 340,000);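 active means melting temperature shift of at least 10% of the positive control shift, at one fixed dose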
Beta cell apopt: beta cell apoptosis inhibition; AID 435005; protection from apoptosis, % (concentration not given with the values); actives 0.8% (n = 300,000); INS-1E cytokine-induced death, ATP luminescence, 48 h; percent of positive-control rescue, neutral wells zero;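 active means Every replicate reaches about 75%, or at least half do and their mean reaches it too, limit read from the data; inconclusive means At least half of replicates reach the limit but their mean does not; inactive means Under half of replicates reach the limit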;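 further: 0% = cytokine-treated negative control wells and 100% = positive control rescue; higher means more ATP so stronger rescue from cytokine killing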
PREPL inh: human PREPL enzyme inhibition; recombinant PREPL, fluorescence polarization activity-based probe; inhibition, % at 5.96 µM; actives 0.68% (n = 320,000); AID 2751; in the data active means inhibition above about 43%;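 further: 0% = enzyme with DMSO and 100% = wells lacking enzyme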
Target sequence (Q4J6C6 whole entry, looked up): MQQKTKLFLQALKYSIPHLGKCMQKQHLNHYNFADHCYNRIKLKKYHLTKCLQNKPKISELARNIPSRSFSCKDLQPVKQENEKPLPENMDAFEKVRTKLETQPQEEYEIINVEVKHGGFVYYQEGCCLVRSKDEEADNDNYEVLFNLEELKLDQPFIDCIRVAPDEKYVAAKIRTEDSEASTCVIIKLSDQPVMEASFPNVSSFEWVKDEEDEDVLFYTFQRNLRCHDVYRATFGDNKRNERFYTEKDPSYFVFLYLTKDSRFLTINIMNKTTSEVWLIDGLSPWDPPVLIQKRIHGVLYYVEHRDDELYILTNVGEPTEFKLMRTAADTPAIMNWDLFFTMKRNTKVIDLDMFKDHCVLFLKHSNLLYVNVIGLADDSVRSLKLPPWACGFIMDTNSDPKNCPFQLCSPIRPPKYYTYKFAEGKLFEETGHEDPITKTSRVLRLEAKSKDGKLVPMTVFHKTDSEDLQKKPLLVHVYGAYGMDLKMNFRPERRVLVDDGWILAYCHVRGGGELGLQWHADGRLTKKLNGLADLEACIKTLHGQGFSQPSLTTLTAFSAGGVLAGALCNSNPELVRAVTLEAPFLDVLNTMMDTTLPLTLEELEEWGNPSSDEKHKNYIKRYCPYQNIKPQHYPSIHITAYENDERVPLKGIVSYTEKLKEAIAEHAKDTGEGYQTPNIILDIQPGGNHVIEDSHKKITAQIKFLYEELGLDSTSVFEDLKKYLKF
T cruzi repl: blocks replication of Trypanosoma cruzi; T. cruzi beta-gal in NIH3T3, luminescence, 90 h; inhibition, % (test concentration not listed); actives 1.4% (n = 300,000); AID 1885;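 active means mean inhibition across valid replicates above about 55%, limit read from the data; inconclusive means mean below that limit but half or more replicates reach it; inactive means mean below it, under half of replicates reach it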;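 further: signal also drops with host cell toxicity which is not excluded here; 0% = plate median of DMSO wells and 100% = zero luminescence signal; higher percent means less beta-gal luminescence so fewer parasites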
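compound dosing = single 50 nL compound addition per well in DMSO | material = NIH/3T3 host cells with β-galactosidase reporter T. cruzi | input = 5,000 host fibroblasts per well | timing = ≥90 h infection period, 3 h prior cell attachment | read-out basis = percent inhibition of parasite-derived β-gal signal | detection = GalScreen β-gal luminescence, detergent lysis, 60 min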
Starred values were filed as active, the others as inactive; ? = inconclusive; . = not tested or not shown. This is a sample that favours compounds with a hit; in the whole collection about 6.7% have one here.

SMILES	CHOP inh	CSC inhib	NR3A LBD binder	Beta cell apopt	PREPL inh	T cruzi repl
Cc1ccc(NC2=C/C(=N/S(=O)(=O)c3cccs3)c3ccccc3C2=O)cc1C	-70.5	19.9	-3.0	80.4*	2.0	-44.0
O=C(COc1ccc([N+](=O)[O-])cc1)Nc1ccc(NC(=O)c2ccccc2)cc1	.	-6.6	13.2*	-3.6	-4.7	-12.3
CCOC(=O)N1C(=O)[C@@](c2ccc(Cl)cc2)(C(C)C)N1C(=O)OCC	.	77.8*	-2.1	21.6	-2.1	-23.3
c1ccc(CN2CCC(Nc3nc(-c4cccs4)nc4ccccc34)CC2)cc1	74.9*	109.2*	5.1	24.0	-20.8	49.8
S=C(NCCc1ccccc1)NC1CC2CCC(C1)N2Cc1ccccc1 (stereo unspecified)	32.1	-16.8	-2.9	4.6	4.7	17.7
Cc1ccc(C(=O)N2CCN(c3ccc(NC(=S)NC(=O)Cc4ccccc4)cc3)CC2)cc1	74.0*	31.6	0.2	18.2	42.4	38.0
N#CCc1ccc(NC(=O)Nc2cccc(Cl)c2)cc1	42.5	?	25.6*	4.6	8.9	16.3
Cc1cc(C)cc(OCC(=O)Nc2ccccc2N2CCCCC2)c1	86.0*	23.5	-0.1	2.4	-5.5	18.7
O=C(Nc1nccs1)c1ccc(NC(=O)c2ccco2)cc1	-1.3	14.6	10.2*	2.1	5.1	-9.8
Cc1ccc(N(C(=O)c2snc(C(N)=O)c2N)C(C(=O)NCCC(C)C)c2ccco2)cc1 (stereo unspecified)	-1.6	-11.4	1.6	-6.9	-2.6	55.9*
CCCCCCNC(=O)CNC(=S)N(Cc1cccs1)C1CCCCC1	.	39.0	-1.2	1.2	-4.4	45.8
COc1ccc(/C=N/n2cnnc2)cc1COc1ccccn1	-18.8	5.8	-1.3	-7.7	2.8	-13.1
CCOC(=O)c1ccc2nc(NC(=O)c3cccs3)sc2c1	-58.6	-4.5	42.4*	25.8	-11.6	0.4
CCOc1ccc(-n2c(SCc3cc(=O)oc4cc(C)ccc34)nnc2-c2cccnc2)cc1	9.2	-2.9	-0.7	8.3	-12.3	1.1
CC(=O)NC(CC(C)C)C(=O)NC(Cc1ccccc1)C(N)=O (stereo unspecified)	19.7	.	-0.5	.	.	-24.7
NS(=O)(=O)c1ccc(Nc2nc(-c3ccc(F)cc3)cs2)cc1	23.3	7.6	25.4*	-5.2	13.2	19.6
CCc1cc2ccc(OC)cc2nc1SCC(=O)NNC(C)=O	5.0	-6.4	-2.0	1.9	4.8	-3.2
Nc1nc(Cl)cc(N2CCC(c3cc(-c4ccc(Cl)cc4Cl)n[nH]3)CC2)n1	88.5*	44.7	13.0*	52.6	-7.6	26.5
CCCn1c(N)c(C(=O)CN(C)CC(=O)Nc2ccccc2C(F)(F)F)c(=O)[nH]c1=O	.	.	-1.2	.	0.1	.
Cc1ccc(NC(=S)NC(NC(=O)c2ccccc2)C(Cl)(Cl)Cl)c(C)c1 (stereo unspecified)	55.2	10.4	14.9*	2.5	-2.2	20.3
CCOC(=O)C1=Nc2ccccc2C1=[N+]=[N-]	28.0	-3.9	3.1	107.0*	13.2	29.9
COc1cc(C(=O)Oc2ccccc2/C=N/NC(=O)c2ccc(Cl)cc2Cl)cc(OC)c1OC	64.6	22.1	-1.4	92.1*	-5.0	10.4
CCOC(=O)c1c(NC(=O)C2C3CCC(O3)C2C(=O)O)sc(C)c1-c1ccc(F)cc1 (stereo unspecified)	11.1	-10.6	-2.1	-6.6	-6.3	0.1
CCN(c1ccc(NS(=O)(=O)c2cc(Cl)ccc2Cl)cc1)C(C)C	93.3*	.	-8.0	5.1	1.3	23.4
CCNc1nc(N)nc(-c2cc(Cl)ccc2O)n1	70.0	23.8	-19.5	-13.5	-9.7	-21.1
SMILES	CHOP inh	CSC inhib	NR3A LBD binder	Beta cell apopt	PREPL inh	T cruzi repl
Cn1c2ccccc2c2cc(/C=N/NC(=O)c3cc(O)ccc3O)ccc21	.	67.0	25.6*	2.6	30.5	-3.9
CCOC(=O)c1c(N)sc(C(=O)OCCOC)c1C	-24.8	-3.7	0.3	2.0	-4.3	-6.7
OC(CNCc1ccccc1)(c1ccccc1)c1ccccc1	.	3.3	-0.4	-0.9	11.1	-3.1
O=S(=O)(Nc1ccc(O)c(Sc2nc3ccccc3s2)c1)c1cccc2ccccc12	55.0	80.6*	15.2*	-8.4	-18.9	-9.1
CCOC(=O)c1c(CN(C)C)n(-c2ccccc2)c2cc(Br)c(OC)cc12	50.0	.	-3.2	.	0.2	36.3
CCc1ccc(C(C(=O)NCc2ccc(OC)cc2)N(CCOC)C(=O)Cc2cccs2)cc1 (stereo unspecified)	6.3	-40.8	2.0	4.7	-15.3	21.4
COc1ccc2[nH]cc(CCn3ccc(O)c(C/C=C/c4ccccc4)c3=O)c2c1	20.2	19.4	13.1*	4.6	4.7	37.2
O=C(NCC1CCCO1)c1ccc2c(c1)S(=O)(=O)c1ccccc1C2=O (stereo unspecified)	.	-3.3	1.3	-2.1	-4.4	-12.0
Cc1cccnc1NC(=O)c1cc2ccccc2oc1=O	90.3*	.	-3.2	.	2.9	-6.3
Cc1ccc(/C=N/NC(=O)c2c(-c3ccccc3)noc2C)c(O)c1	.	51.3	.	93.2*	-5.8	5.5
CCOC(=O)N1CCN(C(=O)CSCC(=O)Nc2nc(-c3ccc(OC)cc3)cs2)CC1	34.7	-7.6	1.7	-9.0	6.7	-1.5
COC(=O)Oc1ccc(/C=N/NS(=O)(=O)c2ccccc2)cc1OC	.	-14.2	0.3	6.0	2.5	-9.0
Cc1ccc(S(=O)(=O)N2CCN(C(=O)COC(=O)/C=C/c3ccccc3[N+](=O)[O-])CC2)c(C)c1	.	-1.0	-3.1	-4.0	16.9	-12.5
CCN(Cc1ccccc1)S(=O)(=O)c1ccc(OC)cc1	.	-9.8	-0.9	-5.9	-9.5	-4.8
CCc1ccc(-n2c(SCC(=O)Nc3ccc(C(=O)O)cc3)nnc2-c2ccncc2)cc1	10.0	-8.5	-1.2	-1.7	-5.1	2.9
COc1ccc2cc3c(N)nn(C(=O)Cc4c[nH]c5ccccc45)c3nc2c1	78.8*	50.7	7.7	-27.9	35.4	6.6
N#CCNc1ccc([N+](=O)[O-])cc1C#N	7.8	-2.8	-2.8	-1.9	25.0	3.0
CCn1cc(/C=C(\NC(=O)c2ccc(OC)c(OC)c2)C(=O)NCCCN2CCOCC2)c2ccccc21	.	.	-0.5	.	.	-9.0
CC(=O)Nc1ccc(NC(=O)C(C)OC(=O)c2ccccc2NS(=O)(=O)c2cccs2)cc1 (stereo unspecified)	-5.4	1.1	-0.9	-0.6	-15.2	2.9
CCCCNC(=O)N1CCCN(c2ccc(C#N)cn2)CC1	.	2.2	1.7	-1.3	3.4	-23.3
Oc1ccc(C[C@H]2CNC(=S)N2CC2CCCN2C[C@H](Cc2ccc(O)cc2)N2C[C@H](Cc3ccccc3)N(CC3CCCCC3)C2=S)cc1 (stereo partly specified)	.	.	32.6*	.	.	.
Cc1nnc(NC(=O)c2ccc(-c3ccc([N+](=O)[O-])cc3)o2)s1	.	-29.6	-22.5	-0.6	8.3	-16.0
COc1cccc(-c2sc3ccc(OC)cc3c2-c2ccc(OCCN(C)C)cc2)c1	.	103.8*	-0.8	3.2	27.4	.
